In the library only some 1.9% were active in any assay of this set; here they are far more common.
LEDGF integ inh – blocks HIV-1 LEDGF/p75-dependent DNA integration. inhibition, % at 3.7 µM. 0.64% of 370,000 active. AID 743269. TR-FRET IN-LEDGF/p75 DNA integration, Eu/Cy5;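 active means inhibition above the screen-wide mean plus 3 SD, cut at about 13% in these data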;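 further: signal is the Cy5 over europium emission ratio at 671 and 618 nm; 0% = plate median of compound wells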
UHRF1 binding – blocks human UHRF1 binding to methylated DNA | Q96T88 | UHRF1 binding to methylated oligo, TR-FRET | inhibition, % at 4.4 µM | 0.75% of 370,000 active | AID 687016; in the data active means inhibition above about 21%;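 further: UHRF1 SRA domain binding a hemimethylated CpG hairpin DNA probe; 0% = median of test compound wells and 100% = reference inhibitor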
TDP2 absorb – TDP2 (human) inhibition, absorbance primary screen. O95551. recombinant TDP2, T5PNP hydrolysis, p-nitrophenol absorbance 415 nm. inhibition, % at 12.8 µM. 0.34% of 370,000 active. AID 720702;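 active means inhibition above the mean of all tested compounds plus 3 SD, set per campaign, cut at about 25% in these data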;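 further: 0% = DMSO with enzyme and 100% = buffer with substrate but no TDP2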
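Read-out basis: percent inhibition. System: recombinant human TDP2. Buffer or medium: Mg2+-containing Tris-HCl buffer, pH 7.5. Repeats: single replicate. Timing: reaction 2 h, 37 °C. Benchmarks: high control without enzyme, low control DMSO plus TDP2. Probe or stimulus: 5 mM T5PNP. Doses: 12.8 µM only. Measured by: epi absorbance of p-nitrophenol freed from T5PNP by hydrolysis.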
Rin1 Abl inh – human Rin1-Abl interaction inhibition; P00519+Q13671; TR-FRET Rin1/Abl binding, biochemical; inhibition, % at 7.35 µM; 0.4% of 360,000 active; in the data active means inhibition above about 5%, passing the limit was not always enough
Target sequence (P00519 whole entry, looked up): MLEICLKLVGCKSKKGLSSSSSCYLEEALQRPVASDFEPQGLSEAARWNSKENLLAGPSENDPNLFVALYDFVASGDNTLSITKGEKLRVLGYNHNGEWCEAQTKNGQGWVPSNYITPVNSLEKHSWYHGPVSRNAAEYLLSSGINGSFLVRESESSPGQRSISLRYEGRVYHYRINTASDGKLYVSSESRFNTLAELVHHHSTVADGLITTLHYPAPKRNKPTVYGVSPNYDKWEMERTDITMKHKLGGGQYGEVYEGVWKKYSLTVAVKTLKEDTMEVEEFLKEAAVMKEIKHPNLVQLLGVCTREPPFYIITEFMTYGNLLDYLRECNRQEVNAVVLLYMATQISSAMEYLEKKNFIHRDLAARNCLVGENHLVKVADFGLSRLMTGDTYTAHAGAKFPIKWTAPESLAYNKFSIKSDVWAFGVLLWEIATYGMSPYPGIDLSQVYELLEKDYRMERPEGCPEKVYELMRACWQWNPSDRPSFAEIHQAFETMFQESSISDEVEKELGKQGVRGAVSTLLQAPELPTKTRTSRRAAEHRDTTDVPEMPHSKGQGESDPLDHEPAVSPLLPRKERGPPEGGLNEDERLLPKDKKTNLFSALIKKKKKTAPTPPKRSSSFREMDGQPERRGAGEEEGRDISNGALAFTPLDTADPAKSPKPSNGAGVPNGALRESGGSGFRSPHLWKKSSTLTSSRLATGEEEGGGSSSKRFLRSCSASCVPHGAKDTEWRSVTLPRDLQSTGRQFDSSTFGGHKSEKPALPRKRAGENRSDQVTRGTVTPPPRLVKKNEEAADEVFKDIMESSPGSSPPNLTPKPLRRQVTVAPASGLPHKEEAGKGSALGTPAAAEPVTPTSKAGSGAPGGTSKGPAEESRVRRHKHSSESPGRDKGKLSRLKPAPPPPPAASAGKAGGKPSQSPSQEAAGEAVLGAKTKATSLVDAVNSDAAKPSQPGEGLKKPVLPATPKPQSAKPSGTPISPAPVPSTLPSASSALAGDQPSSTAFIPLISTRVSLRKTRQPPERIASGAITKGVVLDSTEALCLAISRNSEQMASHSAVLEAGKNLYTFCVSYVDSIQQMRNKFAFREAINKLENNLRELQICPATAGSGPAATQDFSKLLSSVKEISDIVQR
Target sequence (Q13671 whole entry, looked up): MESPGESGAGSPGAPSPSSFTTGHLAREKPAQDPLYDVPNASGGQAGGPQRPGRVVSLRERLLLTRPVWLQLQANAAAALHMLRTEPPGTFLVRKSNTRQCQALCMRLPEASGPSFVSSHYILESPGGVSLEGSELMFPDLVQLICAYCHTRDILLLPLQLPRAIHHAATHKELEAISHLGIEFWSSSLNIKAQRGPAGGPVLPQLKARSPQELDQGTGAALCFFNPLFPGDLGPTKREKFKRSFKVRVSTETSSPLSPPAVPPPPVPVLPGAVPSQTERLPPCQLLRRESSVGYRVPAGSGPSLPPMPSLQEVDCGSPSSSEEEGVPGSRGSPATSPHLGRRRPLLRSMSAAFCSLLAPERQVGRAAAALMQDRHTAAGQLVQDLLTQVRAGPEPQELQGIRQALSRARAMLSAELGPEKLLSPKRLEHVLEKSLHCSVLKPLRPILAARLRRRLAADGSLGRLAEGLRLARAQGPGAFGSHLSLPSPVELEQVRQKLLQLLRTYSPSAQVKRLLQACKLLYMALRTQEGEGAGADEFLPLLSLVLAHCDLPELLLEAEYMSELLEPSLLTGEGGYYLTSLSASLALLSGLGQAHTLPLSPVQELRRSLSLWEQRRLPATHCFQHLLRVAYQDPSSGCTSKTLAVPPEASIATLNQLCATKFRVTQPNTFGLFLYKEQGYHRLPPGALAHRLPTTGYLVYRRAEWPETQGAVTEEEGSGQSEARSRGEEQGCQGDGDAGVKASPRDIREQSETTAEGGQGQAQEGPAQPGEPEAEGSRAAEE
MBD2 inh – MBD2-methylated oligo binding inhibition | inhibition, % at 4.4 µM | Q9UBB5 | TR-FRET, MBD2 binding to methylated oligonucleotide | AID 686964 | 0.31% of 370,000 active; in the data active means inhibition above about 13%
IN multimer act – HIV-1 integrase multimerization activation, counter-screen; shares compounds with LEDGF integ inh; TR-FRET HIV-1 integrase multimerization, biochemical; activation, % at 7.7 µM; 17% of 2,000 active; in the data active means activation above about 8.9%
TRFRET interf – optically interferes with TR-FRET readout in LEDGF counter-screen; shares compounds with LEDGF integ inh; TR-FRET optical interference counterscreen, HIV-1 IN multimerization; inhibition, % at 7.7 µM; 2,000 tested, under 10 active;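 active means inhibition above the mean over all tested compounds plus 3 SD, which no compound reached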;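 further: 0% = integrase with antibodies and DMSO and 100% = antibodies without integrase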
IN-LEDGF confirm – LEDGF/p75-dependent HIV-1 integration inhibition, confirmation; 36% of 2,000 active; shares compounds with LEDGF integ inh; inhibition, % at 3.7 µM; AID 1053136; TR-FRET LEDGF/p75-dependent HIV-1 integration, biochemical; in the data active means inhibition above about 14%
* = called active by the depositor; x = no result given.

SMILES	LEDGF integ inh	UHRF1 binding	TDP2 absorb	Rin1 Abl inh	MBD2 inh	IN multimer act	TRFRET interf	IN-LEDGF confirm
NC(c1csc(Nc2cc(Oc3ccccc3)ncn2)n1)C1CCCCC1 (configuration not stated)	13*	-2	-10	0	-7	0	1	-7
CC(C)[C@@H]1Cc2[nH]n(C)c(=O)c2[C@H](c2ccc(F)cc2)O1	87*	-5	11	x	-6	0	-2	-9
O=C(CSc1nnc(-c2ccc(Cl)cc2)n1-c1ccccc1)Nc1ccc2c(c1)OCCO2	3	-4	10	x	-3	x	x	x
CC(=O)N1CCN(c2ccc(NCc3ccc(-c4ccc(Br)cc4)o3)cc2)CC1	19*	5	18	-2	1	6	-30	-1
O=C(NCCCc1ccccc1)OC1CC2CC1[C@H]1CCCCN1C2 (some centres not stated)	-6	1	9	x	-1	x	x	x
CN(C)c1ccc(N2C(=O)CSC2=S)cc1	21*	0	5	4	1	2	-12	6
C=CCc1c(C)nc(-c2ccccc2)nc1N/N=C/c1ccccc1	53*	-4	-4	3	2	-1	5	25*
COc1cc(C2Nc3ccc4ncccc4c3C3=C2C(=O)CCC3)ccc1O (configuration not stated)	27*	-9	-3	-1	-13	2	-10	-13
Cc1ccc(Nc2ccc(NCc3ccccc3)nn2)cc1C	47*	7	0	-5	2	2	-8	-4
CC(=O)Nc1cccc(-c2ccnc3c2CC(C)(C(=O)Nc2cccc(OC(F)(F)F)c2)O3)c1 (configuration not stated)	2	-3	-15	3	3	x	x	x
Cc1cc(=O)[nH]c(SCC(=O)NCc2ccco2)n1	20*	8	6	0	3	-1	6	21*
O=C(NC(=S)NCCCN1CCOCC1)c1ccc(Br)cc1	6	-1	-9	3	-4	x	x	x
CN(C)c1ncnc2c1ncn2[C@H]1CN(Cc2cccnc2)C[C@@H](CO)O1	52*	-1	4	-4	1	-1	5	-6
S=c1[nH]nc(-c2cc(-c3ccco3)[nH]n2)n1-c1ccccc1Cl	14*	17	0	3	3	2	-9	15*
CCC(=O)OCCCN1CCC2(CCCCC2)C1=O	2	1	1	x	-7	x	x	x
CC1(C)Cc2c(c(=S)nc(-c3ccccc3)n2Cc2cccnc2)CO1	1	19	0	-4	0	x	x	x
CCOc1ccc(-n2c(COc3ccccc3)nnc2SCC(=O)Nc2ccc3c(c2)OCCO3)cc1	3	1	-4	x	-4	x	x	x
N#CCOc1coc(CN2CCN(c3ccccc3)CC2)cc1=O	-4	1	-11	1	-8	x	x	x
COc1ccc(OC)c(NC(=O)COC(=O)/C=C/c2ccco2)c1	22*	15	-21	1	5	1	-6	-4
Cc1nnc(C)n1N=Cc1ccc(Cl)c([N+](=O)[O-])c1	-1	1	6	x	-1	x	x	x
CC(C)NC[C@@H](O)c1ccc(O)c(O)c1	16*	-2	7	6	-7	4	-21	21*
Cc1ccc(N2C(=O)/C(=C/c3cccnc3)SC2=S)cc1	-2	1	8	-2	5	x	x	x
Cc1cccc(C(=O)N=c2c(C#N)cc3c(=O)n4cccc(C)c4nc3n2Cc2ccco2)c1	17*	0	-10	1	-10	2	-11	35*
COc1ccc(-c2cnc(N)n2CC2CCCO2)cc1 (configuration not stated)	28*	2	-8	2	8	0	2	-5
O=C(Nc1ccc(C(F)(F)F)cc1)OC1CCC12CCC(c1ccccc1)CC2 (configuration not stated)	1	-1	12	x	2	x	x	x
SMILES	LEDGF integ inh	UHRF1 binding	TDP2 absorb	Rin1 Abl inh	MBD2 inh	IN multimer act	TRFRET interf	IN-LEDGF confirm
COc1cccc2c1C(=O)c1c(O)c3c(c(O)c1C2=O)C[C@@](O)(C(=O)CO)C[C@@H]3O[C@H]1C[C@H](N)[C@@H](O)[C@H](C)O1	x	x	x	-18	x	x	x	x
COc1ccc(Cl)cc1NC(=O)NNC(=O)c1ccccn1	2	2	-6	-1	-2	x	x	x
O=C(NC1CC1)c1sc2cc(F)ccc2c1Cl	21*	-1	4	0	-1	0	-1	2
C(=C\n1nnc2ccccc21)/c1ccc[nH]1	27*	7	9	2	7	4	-22	37*
Clc1ccc(-c2ccc(C=Nc3ccc(N4CCOCC4)cc3)o2)c(Cl)c1	13	1	11	-6	0	x	x	x
Clc1ccccc1OCCn1nnc2ccccc21	29*	-1	1	-1	-4	0	-1	-2
NCC1C2CCC(O2)C1CO (configuration not stated)	56*	-2	-1	2	4	0	0	-2
COc1ccc(N2CCN(CCCNC(=O)Cn3c(=O)c4cccn4c4cccnc43)CC2)c(OC)c1	3	3	-9	x	5	x	x	x
C/C(=N\NC(=O)c1cc(O)ccc1O)c1cccc(NC(=O)c2ccc(Cl)cc2)c1	41*	14	14	1	-1	19*	-97	16*
CC(C)CCN(C)C1CCN(C(=O)NCc2ccccc2)CC1	3	1	-21	x	-7	x	x	x
N#CC1=C(c2ccccc2)/C(=C/c2ccccc2)OC1=O	0	-2	21	3	2	x	x	x
O=C(Nc1ccccc1)c1ccc2nc(-c3ccco3)c(-c3ccco3)nc2c1	17*	6	3	5	2	4	-20	43*
C[C@@H]1CN([C@H](C)CO)C(=O)CCCn2nncc2CO[C@@H]1CN(C)C(=O)Nc1cccc2ccccc12	-3	-2	-2	2	-4	x	x	x
CC[C@@H](C)CN1C(=O)N[C@@H](c2ccccc2)C(C(C)=O)=C1C	18*	10	10	3	-6	1	-4	19*
